A short description of series [1]: Protective index, ratio of TD50 for neurotoxicity in ip dosed albino Carworth Farms No. 1 mouse to ED50 for anticonvulsant activity in ip dosed MES albino Carworth Farms No. 1 mouse model. The format is toxicity, organism-based. The settings on record: in vivo, read-out: Ratio TD50/ED50. In a few lines: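 Male albino Carworth Farms No. 1 mice were dosed ip. Protective index = TD50/ED50, the ED50 taken from the ip maximal electroshock test.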

Series [2] is filed under the species Rattus norvegicus. Description: Effect on steady state activation of voltage-gated sodium channel in rat embryonic cortical neurons at 10 uM by whole cell patch-clamp electrophysiology. The method, boiled down: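 Rat embryonic day 19 cortical neurons, cultured 7–10 days, were whole-cell voltage-clamped at room temperature with 1–2 MΩ electrodes, with compound at 10 μM and 0.1% DMSO as control. Fast inactivation: 500 ms prepulses, then a test pulse. Activation: conductance G = I/(Vm − Vrev). V1/2 and k came from Boltzmann fits to individual cells, averaged (mean ± SEM), 5–7 cells per condition.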
(In general: Patch clamp records ionic current or voltage across a cell membrane.)

The target in series [3] is Sodium channel protein type 3 subunit alpha (Rattus norvegicus) (UniProt P08104). Description: Inhibition of rat Nav1.3 expressed in HEK293 cells assessed as half-maximal voltage for steady state fast-inactivation at 10 uM by whole cell patch-clamp electrophysiology (reference value: -65.44 +/-5.62 mV). The format is cell-based.
Sequence of Sodium channel protein type 3 subunit alpha (Rattus norvegicus) (P08104 whole entry): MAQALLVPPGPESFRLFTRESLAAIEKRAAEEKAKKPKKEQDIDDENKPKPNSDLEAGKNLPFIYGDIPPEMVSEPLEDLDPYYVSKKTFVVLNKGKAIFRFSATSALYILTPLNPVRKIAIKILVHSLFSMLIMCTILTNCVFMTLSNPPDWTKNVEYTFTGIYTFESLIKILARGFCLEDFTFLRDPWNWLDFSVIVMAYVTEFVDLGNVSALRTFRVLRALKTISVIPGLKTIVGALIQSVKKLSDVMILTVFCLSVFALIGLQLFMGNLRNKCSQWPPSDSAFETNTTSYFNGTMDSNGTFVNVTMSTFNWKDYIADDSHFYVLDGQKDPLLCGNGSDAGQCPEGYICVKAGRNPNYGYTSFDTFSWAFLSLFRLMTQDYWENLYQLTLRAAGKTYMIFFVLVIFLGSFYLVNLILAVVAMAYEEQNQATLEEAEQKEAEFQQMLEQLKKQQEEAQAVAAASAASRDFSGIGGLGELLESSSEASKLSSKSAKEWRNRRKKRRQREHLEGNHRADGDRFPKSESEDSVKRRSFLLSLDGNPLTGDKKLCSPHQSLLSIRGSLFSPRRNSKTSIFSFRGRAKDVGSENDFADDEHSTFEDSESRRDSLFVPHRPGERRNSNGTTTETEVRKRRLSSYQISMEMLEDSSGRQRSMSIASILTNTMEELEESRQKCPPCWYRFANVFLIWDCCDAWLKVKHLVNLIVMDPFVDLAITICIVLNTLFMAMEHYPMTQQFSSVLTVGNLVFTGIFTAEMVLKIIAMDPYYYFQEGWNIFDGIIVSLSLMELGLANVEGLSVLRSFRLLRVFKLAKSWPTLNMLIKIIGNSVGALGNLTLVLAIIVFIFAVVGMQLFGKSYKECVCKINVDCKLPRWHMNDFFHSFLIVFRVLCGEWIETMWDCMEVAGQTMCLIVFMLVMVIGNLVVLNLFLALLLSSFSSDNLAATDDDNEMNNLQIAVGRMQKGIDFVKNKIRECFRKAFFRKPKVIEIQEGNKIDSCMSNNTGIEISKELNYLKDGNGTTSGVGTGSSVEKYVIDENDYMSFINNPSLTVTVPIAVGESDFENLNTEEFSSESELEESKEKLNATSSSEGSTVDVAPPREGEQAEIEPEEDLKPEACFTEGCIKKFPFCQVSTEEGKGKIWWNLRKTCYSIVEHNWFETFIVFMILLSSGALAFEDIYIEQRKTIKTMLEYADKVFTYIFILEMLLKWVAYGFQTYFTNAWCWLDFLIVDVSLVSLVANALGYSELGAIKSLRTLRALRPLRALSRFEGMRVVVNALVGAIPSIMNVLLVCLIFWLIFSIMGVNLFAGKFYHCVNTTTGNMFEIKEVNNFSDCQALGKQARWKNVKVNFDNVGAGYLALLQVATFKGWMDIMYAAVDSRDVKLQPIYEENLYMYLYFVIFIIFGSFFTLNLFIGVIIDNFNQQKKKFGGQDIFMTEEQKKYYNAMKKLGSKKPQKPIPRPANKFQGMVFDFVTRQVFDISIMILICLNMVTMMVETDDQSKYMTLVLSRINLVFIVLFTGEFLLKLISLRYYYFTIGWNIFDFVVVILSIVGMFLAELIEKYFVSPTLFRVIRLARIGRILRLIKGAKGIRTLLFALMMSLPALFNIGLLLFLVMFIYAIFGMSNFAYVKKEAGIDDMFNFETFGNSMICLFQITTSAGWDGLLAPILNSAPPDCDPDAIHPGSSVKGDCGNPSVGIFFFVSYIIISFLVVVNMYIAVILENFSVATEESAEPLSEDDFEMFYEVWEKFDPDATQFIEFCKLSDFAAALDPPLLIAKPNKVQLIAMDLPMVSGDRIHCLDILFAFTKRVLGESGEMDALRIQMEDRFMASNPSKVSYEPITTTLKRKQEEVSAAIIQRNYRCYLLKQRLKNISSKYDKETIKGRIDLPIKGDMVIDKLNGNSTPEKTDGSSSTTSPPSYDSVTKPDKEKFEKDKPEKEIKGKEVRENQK
The target in series [4] is Sodium channel protein type 5 subunit alpha (Homo sapiens, UniProt Q14524). Description: Inhibition of human Nav1.5 expressed in HEK293 cells assessed as half-maximal voltage for steady state fast-inactivation at 10 uM by whole cell patch-clamp electrophysiology (reference value: -96.54 +/-1.64 mV). The format is cell-based. The conditions noted are these: hek293, 10 µM.
Sequence of Sodium channel protein type 5 subunit alpha (Q14524 whole entry): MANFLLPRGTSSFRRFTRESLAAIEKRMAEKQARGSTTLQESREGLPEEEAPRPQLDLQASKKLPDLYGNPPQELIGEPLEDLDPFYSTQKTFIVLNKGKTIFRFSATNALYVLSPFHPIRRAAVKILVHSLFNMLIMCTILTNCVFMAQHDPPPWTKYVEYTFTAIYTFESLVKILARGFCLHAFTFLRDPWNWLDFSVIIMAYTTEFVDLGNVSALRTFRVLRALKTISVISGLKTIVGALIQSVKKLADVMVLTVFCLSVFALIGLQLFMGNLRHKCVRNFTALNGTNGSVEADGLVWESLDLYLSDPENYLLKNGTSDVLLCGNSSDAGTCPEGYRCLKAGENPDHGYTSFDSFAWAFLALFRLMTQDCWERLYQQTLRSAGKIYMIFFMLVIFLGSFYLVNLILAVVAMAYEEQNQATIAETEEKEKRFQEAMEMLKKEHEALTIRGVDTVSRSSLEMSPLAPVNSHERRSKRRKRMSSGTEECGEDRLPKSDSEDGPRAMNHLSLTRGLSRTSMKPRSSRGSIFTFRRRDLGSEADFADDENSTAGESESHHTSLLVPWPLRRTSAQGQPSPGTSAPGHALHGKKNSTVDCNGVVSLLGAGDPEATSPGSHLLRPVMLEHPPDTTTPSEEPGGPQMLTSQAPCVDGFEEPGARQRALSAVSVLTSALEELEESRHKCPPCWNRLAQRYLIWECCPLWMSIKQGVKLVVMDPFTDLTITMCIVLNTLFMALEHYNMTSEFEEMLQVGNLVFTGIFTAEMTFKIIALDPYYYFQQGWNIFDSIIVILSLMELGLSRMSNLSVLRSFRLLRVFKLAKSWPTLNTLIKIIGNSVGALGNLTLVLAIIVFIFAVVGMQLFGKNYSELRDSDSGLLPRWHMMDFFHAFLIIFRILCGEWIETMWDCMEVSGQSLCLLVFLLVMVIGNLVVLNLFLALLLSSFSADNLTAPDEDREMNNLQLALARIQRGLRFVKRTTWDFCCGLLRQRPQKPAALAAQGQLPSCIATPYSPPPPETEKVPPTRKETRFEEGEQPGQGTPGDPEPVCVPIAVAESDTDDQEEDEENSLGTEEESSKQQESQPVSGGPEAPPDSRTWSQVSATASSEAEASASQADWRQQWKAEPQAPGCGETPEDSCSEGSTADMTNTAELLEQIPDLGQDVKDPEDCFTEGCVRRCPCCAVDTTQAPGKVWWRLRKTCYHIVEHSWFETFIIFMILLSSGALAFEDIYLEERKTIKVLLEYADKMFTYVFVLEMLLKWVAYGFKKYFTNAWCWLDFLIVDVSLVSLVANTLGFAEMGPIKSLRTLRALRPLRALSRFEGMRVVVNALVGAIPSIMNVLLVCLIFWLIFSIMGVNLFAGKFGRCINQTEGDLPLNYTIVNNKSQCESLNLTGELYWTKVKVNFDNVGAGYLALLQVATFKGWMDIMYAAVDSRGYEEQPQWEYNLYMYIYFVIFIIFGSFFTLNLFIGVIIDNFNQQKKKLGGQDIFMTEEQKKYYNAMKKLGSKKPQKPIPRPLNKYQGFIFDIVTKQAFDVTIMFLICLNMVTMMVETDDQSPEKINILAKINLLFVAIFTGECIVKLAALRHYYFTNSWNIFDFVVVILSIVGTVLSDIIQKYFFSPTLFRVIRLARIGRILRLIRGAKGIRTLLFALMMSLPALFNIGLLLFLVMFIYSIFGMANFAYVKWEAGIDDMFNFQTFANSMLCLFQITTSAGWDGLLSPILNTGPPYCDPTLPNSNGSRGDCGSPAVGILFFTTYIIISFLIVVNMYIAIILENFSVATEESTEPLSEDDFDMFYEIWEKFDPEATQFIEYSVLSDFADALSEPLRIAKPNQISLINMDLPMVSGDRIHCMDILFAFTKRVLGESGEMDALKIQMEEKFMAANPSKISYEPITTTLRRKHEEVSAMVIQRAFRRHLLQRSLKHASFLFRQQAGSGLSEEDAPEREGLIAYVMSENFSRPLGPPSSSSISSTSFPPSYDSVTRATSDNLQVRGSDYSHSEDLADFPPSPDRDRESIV

In series [5] the test system is Rattus norvegicus. Description: Anticonvulsant activity in ip dosed rat assessed as decrease in partial complex or temporal lobe seizures by hippocampal kindeld seizure test. It is filed as functional.
Series [6] concerns Rattus norvegicus. Description: Bioavailability in Sprague-Dawley rat at 5 mg/kg, iv and 20 mg/kg, po. The format is ADME, organism-based. The settings on record: in vivo. The method, boiled down:
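Pharmacokinetics in Sprague-Dawley rats given a single iv dose of 5 mg/kg or an oral dose of 20 mg/kg.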

The target in series [7] is Voltage-gated inwardly rectifying potassium channel KCNH2 (Homo sapiens, UniProt Q12809). Description: Binding affinity to human ERG at 30 uM by PatchExpress analysis.
Sequence of Voltage-gated inwardly rectifying potassium channel KCNH2 (Q12809 whole entry): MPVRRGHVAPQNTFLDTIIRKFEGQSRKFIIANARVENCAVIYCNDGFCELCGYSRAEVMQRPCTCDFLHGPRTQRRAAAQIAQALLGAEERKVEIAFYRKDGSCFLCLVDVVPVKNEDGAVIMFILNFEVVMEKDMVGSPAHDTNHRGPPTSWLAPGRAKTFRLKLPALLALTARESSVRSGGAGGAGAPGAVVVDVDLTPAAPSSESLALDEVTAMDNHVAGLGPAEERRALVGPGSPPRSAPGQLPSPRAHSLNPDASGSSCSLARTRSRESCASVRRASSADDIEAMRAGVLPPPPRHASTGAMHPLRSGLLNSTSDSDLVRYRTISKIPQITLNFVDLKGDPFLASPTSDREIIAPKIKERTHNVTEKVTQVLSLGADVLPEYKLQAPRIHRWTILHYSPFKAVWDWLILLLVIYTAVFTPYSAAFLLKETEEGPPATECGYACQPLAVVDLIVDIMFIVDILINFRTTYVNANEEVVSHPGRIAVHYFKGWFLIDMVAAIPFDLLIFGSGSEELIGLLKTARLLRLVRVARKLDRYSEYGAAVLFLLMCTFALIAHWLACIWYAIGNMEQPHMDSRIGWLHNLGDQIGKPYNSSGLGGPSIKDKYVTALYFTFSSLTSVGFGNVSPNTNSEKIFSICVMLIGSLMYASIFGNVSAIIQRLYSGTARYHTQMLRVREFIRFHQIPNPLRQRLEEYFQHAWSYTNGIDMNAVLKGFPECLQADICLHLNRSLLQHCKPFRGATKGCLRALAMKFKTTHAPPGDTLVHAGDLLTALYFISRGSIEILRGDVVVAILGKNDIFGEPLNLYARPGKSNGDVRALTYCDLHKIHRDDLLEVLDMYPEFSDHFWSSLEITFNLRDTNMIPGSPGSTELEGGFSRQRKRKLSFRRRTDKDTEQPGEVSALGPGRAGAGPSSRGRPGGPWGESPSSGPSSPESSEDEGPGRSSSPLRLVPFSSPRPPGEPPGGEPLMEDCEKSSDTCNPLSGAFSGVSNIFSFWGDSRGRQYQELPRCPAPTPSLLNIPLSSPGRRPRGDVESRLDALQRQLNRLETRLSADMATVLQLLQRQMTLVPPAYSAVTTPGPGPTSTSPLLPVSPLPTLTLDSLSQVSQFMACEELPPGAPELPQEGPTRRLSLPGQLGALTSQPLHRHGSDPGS

The source made the active and inactive calls. The rule behind the calls is not given here.

With `COC[C@@H](NC(C)=O)C(=O)NCc1ccc(Oc2cccc(OC(F)(F)F)c2)cc1`, the selectivity ratio in series [1] amounted to 6.2. Moreover, the outcome in the series filed under Rattus norvegicus [2] was inactive. Moreover, the V1/2 is -72.8 mV in series [3] and -95.36 mV in series [4]. Besides, in the series with Rattus norvegicus [5], the ED50 was determined as 22 mg/kg. The same molecule registered a F with Rattus norvegicus [6] of 92%. For the same molecule, the Activity result in series [7] was “Not Active”.

The ED50 is the midpoint of the dose-response relation.
